Article PMC10099993 (Clinical Pharmacology in Drug Development, 2022)
Where “and” joins values, the source holds several entries; their conditions need not be identical. Identical values can stand only once. Like-named read-outs stand apart in the source and are kept apart here.

Tests used:
[1] = Mass balance study, single oral dose of [14C]-pexidartinib 400 mg; assay type: in vivo, human; settings: for Percent of Radioactive Dose, feces: pooled feces
Procedure, shortened: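 Eight healthy men, 19–55 y, BMI 19–32 kg/m2. Single oral 400 mg (150 μCi) 14C suspension with ~50 mL water after ≥8 h fast, fasting ≥4 h after dosing. Confined ≥168 h; urine and feces collected up to 240 h. Total radioactivity by scintillation counting. Parent in plasma by validated LC-MS/MS. Radio-LC-MS profiling of metabolites. Noncompartmental PK.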

[2] = following oral administration; background statement, no reference given; cited from earlier work
[3] = assay type: in vivo, human; settings: for half-life / Cmax: human, plasma; for half-life: oral; for Cmax: po; for dose-normalized AUCinf, geometric LS mean / dose-normalized AUClast, geometric LS mean / dose-normalized Cmax, geometric LS mean: ANOVA
Procedure, shortened: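 Healthy adults of both sexes, 18–60 y, BMI 18–30 kg/m2. Randomized three-period crossover (sequences ABC/BCA/CAB), with a single fasted oral dose and 240 mL water on day 1 of each period and a 10-day washout. Plasma sampled 0.5–144 h postdose and analysed by validated LC-MS/MS. Noncompartmental PK. Mixed-effects ANOVA on dose-normalized ln Cmax/AUC versus the 400 mg reference. Power model: 90% CI of slope against the 80–120% interval.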

[4] = target: rCYP3A4 (Homo sapiens, UniProt P08684); experiment: In vitro metabolic enzyme identification, recombinant human CYP incubation; assay type: in vitro ADME; settings: 1 μM pexidartinib, NADPH, 37°C, 30 minutes
Sequence of rCYP3A4 (P08684 whole entry): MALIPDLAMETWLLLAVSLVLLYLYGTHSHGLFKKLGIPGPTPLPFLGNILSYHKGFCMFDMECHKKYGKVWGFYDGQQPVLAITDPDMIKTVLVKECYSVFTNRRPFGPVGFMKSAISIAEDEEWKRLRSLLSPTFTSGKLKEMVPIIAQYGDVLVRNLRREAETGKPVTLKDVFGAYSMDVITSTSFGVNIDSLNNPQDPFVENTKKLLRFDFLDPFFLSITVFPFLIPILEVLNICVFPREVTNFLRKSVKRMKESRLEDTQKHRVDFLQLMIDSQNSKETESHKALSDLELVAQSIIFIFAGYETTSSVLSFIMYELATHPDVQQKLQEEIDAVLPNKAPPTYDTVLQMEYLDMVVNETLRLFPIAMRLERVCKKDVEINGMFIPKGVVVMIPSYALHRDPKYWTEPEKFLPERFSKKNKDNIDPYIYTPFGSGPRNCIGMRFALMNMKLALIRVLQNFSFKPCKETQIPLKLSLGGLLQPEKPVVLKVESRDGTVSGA
Procedure, shortened: (§1)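 1 μM test compound incubated with a panel of recombinant human CYPs (1A2, 2B6, 2C8, 2C9, 2C19, 2D6, 3A4, 3A5) plus NADPH at 37°C for 30 minutes. Parent loss measured by LC-MS/MS.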

[5] = system: CYP2C9; settings: previous pharmacokinetic analyses ref 4; cited from earlier work
[6] = target: rCYP3A5 (Homo sapiens, UniProt P20815); experiment: In vitro metabolic enzyme identification, recombinant human CYP incubation; assay type: in vitro ADME; settings: 1 μM pexidartinib, NADPH, 37°C, 30 minutes
Sequence of rCYP3A5 (P20815 whole entry): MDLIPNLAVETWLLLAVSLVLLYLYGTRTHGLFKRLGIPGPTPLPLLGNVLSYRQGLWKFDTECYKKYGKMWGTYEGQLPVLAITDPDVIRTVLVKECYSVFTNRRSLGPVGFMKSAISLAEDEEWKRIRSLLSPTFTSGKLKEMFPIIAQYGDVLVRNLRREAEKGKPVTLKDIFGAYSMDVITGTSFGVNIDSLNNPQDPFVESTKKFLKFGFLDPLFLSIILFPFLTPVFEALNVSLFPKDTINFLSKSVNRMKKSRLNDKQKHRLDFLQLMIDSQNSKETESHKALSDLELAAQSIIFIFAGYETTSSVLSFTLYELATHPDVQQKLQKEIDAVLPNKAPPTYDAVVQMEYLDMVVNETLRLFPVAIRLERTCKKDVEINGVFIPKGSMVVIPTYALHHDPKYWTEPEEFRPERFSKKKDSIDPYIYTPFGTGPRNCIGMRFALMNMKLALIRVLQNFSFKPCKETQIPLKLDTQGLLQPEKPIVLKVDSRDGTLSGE
Procedure, shortened: as §1

[7] = system: cytochrome P450 (CYP) 3A; settings: previous pharmacokinetic analyses ref 4; cited from earlier work
[8] = male, human, plasma, po, 400 mg
[9] = single oral [14C]-pexidartinib 400 mg
[10] = single oral [14C]-pexidartinib 400 mg, N = 8, median (range)
[11] = across all three dose levels, 90%CI
[12] = dose-proportionality study, 18 subjects
[13] = pexidartinib 200 mg vs 400 mg (400 mg reference)
[14] = pexidartinib 400 mg vs 600 mg (400 mg reference)

FC(F)(F)c1ccc(CNc2ccc(Cc3c[nH]c4ncc(Cl)cc34)cn2)cn1 [Pexidartinib]
time of peak pexidartinib and total radioactivity ([1]; after the oral dose, pexidartinib and total radioactivity together): 1.75 to 2.0 h
severity of TEAEs ([1]; all events, mass balance study): mild (grade 1)
oral bioavailability ([1]; inferred from 44% of dose excreted unchanged in feces): moderate
Cmax [1, 8]: 2920 ng/mL
Tmax [1, 8]: 1.75 h
half-life [1, 8]: 28.7 h
AUC(0-t) ([1]; male, human, plasma, po, 400 mg, AUClast, pexidartinib in plasma, single oral [14C]-pexidartinib 400 mg, N = 8, mean (CV%)): 60400 ng·h/mL
TEAE deemed by the investigator to be related to pexidartinib treatment ([1]; mass balance study): Diarrhea
TEAE leading to death, serious adverse event, or discontinuation ([1]; mass balance study, 8 subjects): No subject
number of TEAEs ([1]; mass balance study, 8 subjects): four
administered radioactivity recovered in the feces ([1]; over 240 hours, single oral [14C]-pexidartinib 400 mg): 64.8%
administered radioactivity recovered in the urine ([1]; over 240 hours, single oral [14C]-pexidartinib 400 mg, listed as [^14C]‐pexidartinib): 27.4%
administered radioactivity recovered in the urine ([1]; over 240 hours, single oral [14C]-pexidartinib 400 mg, listed as pexidartinib): > 20%
share of total radioactivity in the plasma ([1]; plasma, single oral [14C]-pexidartinib 400 mg): 34.9%
Percent of Radioactive Dose, feces [1, 9]: 44%
Percent of Radioactive Dose, feces ([1]; single oral [14C]-pexidartinib 400 mg, listed as pexidartinib): 44.0%
Percent of Radioactive Dose, urine ([1]; pooled urine, single oral [14C]-pexidartinib 400 mg): no detectable
AUC0-24 of total plasma radioactivity relative to plasma pexidartinib [1, 9]: approximately 2 fold
AUClast of total radioactivity in plasma relative to pexidartinib in plasma [1, 9]: 3 fold
Cmax of total plasma radioactivity relative to plasma pexidartinib [1, 9]: approximately 2 fold
Tmax, total radioactivity in plasma [1, 10]: 2.0 (1.5, 3.0) h
Tmax, total radioactivity in whole blood [1, 10]: 2.0 (1.5, 3.0) h
time of maximum plasma concentrations [2]: approximately 2.5 hours
dose proportionality by power model ([3]; 200-600 mg, 90%CIs overlapped the 0.80-1.20 acceptance interval): inconclusive
slope estimate for AUClast versus dose (power model) [3, 11]: 0.85 (90%CI 0.77, 0.92)
slope estimate for Cmax versus dose (power model) [3, 11]: 0.83 (90%CI 0.74, 0.91) and 0.83 (90%CI, 0.74, 0.91)
severity of TEAEs ([3]; all TEAEs, dose-proportionality study): grade 1
TEAE leading to death, serious adverse event, or discontinuation [3, 12]: No subject
subjects who experienced TEAEs [3, 12]: four
half-life [3]: 24.8 to 26.7 h
half-life ([3]; 600 mg): 24.8 h
Cmax ([3]; 200 mg): 2490 ng/mL
Cmax ([3]; 400 mg): 4660 ng/mL
Cmax ([3]; 600 mg): 6030 ng/mL
dose-normalized AUCinf, geometric LS mean ratio (90%CI) [3, 13]: 101.3 (93.5, 109.7) %
dose-normalized AUClast, geometric LS mean ratio (90%CI) [3, 13]: 101.3 (93.5, 109.8) %
dose-normalized Cmax, geometric LS mean ratio (90%CI) [3, 13]: 105.9 (96.8, 115.8) %
dose-normalized AUCinf, geometric LS mean ([3]; pexidartinib 200 mg, n = 18): 209.4 ng·h/mL/mg
dose-normalized AUClast, geometric LS mean ([3]; pexidartinib 200 mg, n = 18): 204.1 ng·h/mL/mg
dose-normalized Cmax, geometric LS mean ([3]; pexidartinib 200 mg, n = 18): 11.7 ng/mL • mg
t1/2, pexidartinib in plasma ([3]; pexidartinib 200 mg, n = 18, mean (SD)): 25.5 (5.2) h
dose-normalized AUCinf, geometric LS mean ratio (90%CI) [3, 14]: 83.7 (77.3, 90.7) %
dose-normalized AUClast, geometric LS mean ratio (90%CI) [3, 14]: 84.1 (77.6, 91.2) %
dose-normalized Cmax, geometric LS mean ratio (90%CI) [3, 14]: 86.3 (79.0, 94.4) %
dose-normalized AUCinf, geometric LS mean ([3]; pexidartinib 400 mg, n = 18): 206.8 ng·h/mL/mg
dose-normalized AUClast, geometric LS mean ([3]; pexidartinib 400 mg, n = 18): 201.4 ng·h/mL/mg
dose-normalized Cmax, geometric LS mean ([3]; pexidartinib 400 mg, n = 18): 11.0 ng/mL • mg
dose-normalized AUCinf, geometric LS mean ([3]; pexidartinib 600 mg, n = 18): 173.2 ng·h/mL/mg
dose-normalized AUClast, geometric LS mean ([3]; pexidartinib 600 mg, n = 18): 169.4 ng·h/mL/mg
dose-normalized Cmax, geometric LS mean ([3]; pexidartinib 600 mg, n = 18): 9.5 ng/mL • mg
substrate loss [4]: 100 % loss
effect on CYP2C9 [5]: weak inhibitor
substrate loss [6]: 100 % loss
effect on CYP3A [7]: moderate inducer
